Measurements: ChEMBL document CHEMBL3244304, “Correlation of biological activity and high-pressure liquid chromatographic retention index for a series of propranolol, barbiturate, and anthranilic acid analogues” (J Med Chem, 1979)

Columns and labels:
[1] = Octanol-buffer partition coefficient, log P of the compound at pH 8.0 by ultraviolet spectroscopy; type: physicochemical
Outline: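 Drug distributed between an octanol phase and an aqueous buffer at pH 8.0, the same way as the pH 7.0 phosphate-buffer method. Drug in each phase quantified by ultraviolet spectroscopy, and the log of the octanol/buffer distribution ratio was reported.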

[2] = Retention index of the compound by HPLC method; type: physicochemical
[3] = Octanol-water partition coefficient, log P of nonionized form of compound; type: physicochemical
Oryctolagus cuniculus = species: Oryctolagus cuniculus; experiment: Hypnotic activity in rabbit; type: functional
Outline: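 Rabbits; value expressed as negative log of the minimum effective dose (mol/kg).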

[4] = Inhibition of Arbacia egg cell division; type: functional
Outline: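 Arbacia egg cell division; value expressed as negative log of the molar drug concentration needed to reduce cell division 50%.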

SMILES	logD [1]	Retention_index [2]	logP [3]	pMED (Oryctolagus cuniculus)	pED50 [4]
O=C(O)c1ccccc1NS(=O)(=O)c1ccccc1	-0.46	530			
O=C(O)c1ccccc1NS(=O)(=O)c1ccc(F)cc1	0.03	565			
Cc1ccc(S(=O)(=O)Nc2ccccc2C(=O)O)cc1	0.05	606			
O=C(O)c1ccccc1NS(=O)(=O)c1ccc(Cl)cc1	0.54	656			
O=C(O)c1ccccc1NS(=O)(=O)c1ccc([N+](=O)[O-])cc1	-0.03	586			
O=C(O)c1ccccc1NS(=O)(=O)c1ccc(Br)cc1	0.83	678			
CCC1(CCC(C)C)C(=O)NC(=O)NC1=O [AMOBARBITAL]		681	1.95		
C=CCC1(C(C)C)C(=O)NC(=O)NC1=O [APROBARBITAL]		552	1.15	3.6	
CCC1(CC)C(=O)NC(=O)NC1=O [BARBITAL]		423	0.65	3.09	
O=C1CC(=O)NC(=O)N1 [BARBITURIC ACID]		53	-1.35		
CCC(C)C1(CC)C(=O)NC(=O)NC1=O (centres undefined) [BUTABARBITAL]		600	1.45	3.63	
C=CCC1(CC(C)C)C(=O)NC(=O)NC1=O [BUTALBITAL]		616	1.45		
CCCCC1(CC)C(=O)NC(=O)NC1=O [BUTETHAL]		610	1.65	3.72	2.4
CCC1(C2=CCCCC2)C(=O)NC(=O)NC1=O [CYCLOBARBITAL]		604	1.86		
CN1C(=O)NC(=O)C(C)(C2=CCCCC2)C1=O (centres undefined) [HEXOBARBITAL]		648	1.92		
CCC1(CC)C(=O)NC(=O)N(C)C1=O [METHARBITAL]		532	1.21		
C=CCC1(C(C)C#CCC)C(=O)N=C(O)N(C)C1=O (centres undefined) [METHOHEXITAL]		776	2.19		
CCCC(C)C1(CC)C(=O)NC(=O)NC1=O (centres undefined) [PENTOBARBITAL]		686	1.95		
CCC1(c2ccccc2)C(=O)NC(=O)NC1=O [PHENOBARBITAL]		523			
C=CCC1(C(C)CCC)C(=O)NC(=O)NC1=O (centres undefined) [SECOBARBITAL]		728	2.15	4.2	
C=CCC1(C(C)CCC)C(=O)N=C(S)NC1=O (centres undefined) [THIAMYLAL]		760	3.2		
CCCC(C)C1(CC)C(=O)NC(=S)NC1=O (centres undefined) [THIOPENTAL]		732	3		
